The nature of experiment [1]: microbe, parasite or virus in culture. Format: functional, Mycobacterium bovis BCG str. Tokyo 172. The settings on record: Mycobacterium tuberculosis variant bovis BCG.
Experiment [2] has as its system Mycolicibacterium smegmatis. The experiment in a line: microbe, parasite or virus in culture. Format: functional. The settings on record: JATA 64.01.
Experiment [3] concerns Mycobacterium tuberculosis. Kind of experiment: Antimycobacterial activity against Mycobacterium tuberculosis H37Rv. The class given is functional.
The test system of experiment [4] is Staphylococcus aureus. The experiment in a line: Antimicrobial activity against Staphylococcus aureus. Format: functional.
Experiment [5] is described as follows: microbe, parasite or virus in culture. The settings on record: Mycobacterium avium, 104. The class given is functional, Mycobacterium avium subsp. hominissuis.
In experiment [6] the test system is Escherichia coli. The experiment in a line: Antimicrobial activity against Escherichia coli DH5alpha. Format: functional. The settings on record: DH5[alpha].
The subject of experiment [7] is Staphylococcus aureus. Kind of experiment: microbe, parasite or virus in culture. The class given is functional. The settings on record: 873.
Experiment [8] has as its system Mycobacterium avium. Kind of experiment: microbe, parasite or virus in culture. Format: functional, Mycobacterium avium subsp. avium ATCC 25291. The conditions noted are these: ATCC 2529.
The subject of experiment [9] is Mycobacterium tuberculosis. The experiment in a line: Antimycobacterial activity against drug-sensitive Mycobacterium tuberculosis isolate 4. Format: functional. Put shortly:
(§1)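 MIC by broth dilution in Middlebrook 7H9 broth supplemented with albumin, dextrose and catalase.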

For experiment [10], the system named is Mycobacterium tuberculosis. Kind of experiment: Antimycobacterial activity against drug-sensitive Mycobacterium tuberculosis isolate 19. The class given is functional. Put shortly:
as §1

For experiment [11], the system named is Mycobacterium tuberculosis. Kind of experiment: Antimycobacterial activity against drug-sensitive Mycobacterium tuberculosis isolate 9. Format: functional. Put shortly:
as §1

Experiment [12] concerns Mycobacterium tuberculosis. Kind of experiment: Antimycobacterial activity against drug-sensitive Mycobacterium tuberculosis isolate 7. Format: functional. Summed up:
as §1

For experiment [13], the system named is Enterococcus faecalis. The experiment in a line: Antimicrobial activity against AGs-resistant Enterococcus faecalis ATCC 19434. Format: functional.
In experiment [14] the test system is Staphylococcus aureus. Kind of experiment: Antimicrobial activity against drug-sensitive Staphylococcus aureus 209PJC-1. Format: functional.
Experiment [15] has as its system Mycobacterium tuberculosis. The experiment in a line: Antimycobacterial activity against drug-sensitive Mycobacterium tuberculosis isolate 17. Format: functional. Put shortly: as §1
The test system of experiment [16] is Mycobacterium tuberculosis. The experiment in a line: Antimycobacterial activity against drug-sensitive Mycobacterium tuberculosis isolate 13. Format: functional. Put shortly:
as §1

Experiment [17] deals with Mycobacterium tuberculosis. The experiment in a line: Antimycobacterial activity against drug-sensitive Mycobacterium tuberculosis isolate 12. Format: functional. Summed up: as §1
Experiment [18] relates to Mycobacterium tuberculosis. Kind of experiment: Antimycobacterial activity against drug-sensitive Mycobacterium tuberculosis isolate 5. The class given is functional. Summed up:
as §1

For experiment [19], the system named is Mycobacterium tuberculosis. The experiment in a line: Antimycobacterial activity against drug-sensitive Mycobacterium tuberculosis isolate 6. The class given is functional. Summed up: as §1
Experiment [20] deals with Mycobacterium tuberculosis. Kind of experiment: Antimycobacterial activity against drug-sensitive Mycobacterium tuberculosis isolate 14. The class given is functional. Summed up: as §1
Experiment [21] relates to Mycobacterium tuberculosis. Kind of experiment: Antimycobacterial activity against drug-sensitive Mycobacterium tuberculosis isolate 1. The class given is functional.
The test system of experiment [22] is Staphylococcus aureus. The experiment in a line: Antimicrobial activity against drug-sensitive Staphylococcus aureus RN4220. The class given is functional.
Experiment [23] deals with Mycobacterium tuberculosis. The experiment in a line: Antimycobacterial activity against drug-sensitive Mycobacterium tuberculosis isolate 15. Format: functional. Put shortly:
as §1

For experiment [24], the system named is Escherichia coli. The experiment in a line: Antimicrobial activity against drug-sensitive Escherichia coli JM109. The class given is functional.
Experiment [25] has as its system Mycobacterium tuberculosis. The experiment in a line: Antimycobacterial activity against drug-sensitive Mycobacterium tuberculosis isolate 8. Format: functional. Summed up:
as §1

The test system of experiment [26] is Mycobacterium tuberculosis. The experiment in a line: Antimycobacterial activity against drug-sensitive Mycobacterium tuberculosis isolate 16. Format: functional. Summed up: as §1
The subject of experiment [27] is Mycobacterium tuberculosis. Kind of experiment: Antimycobacterial activity against drug-sensitive Mycobacterium tuberculosis isolate 20. The class given is functional. Summed up: as §1
For experiment [28], the system named is Enterococcus faecalis. The experiment in a line: Antimicrobial activity against AGs-resistant Enterococcus faecalis ATCC 19433. The class given is functional.
The test system of experiment [29] is Pseudomonas aeruginosa. Kind of experiment: Antibacterial activity against drug-sensitive Pseudomonas aeruginosa PAO1. The class given is functional.
The test system of experiment [30] is Mycobacterium tuberculosis. The experiment in a line: Antimycobacterial activity against drug-sensitive Mycobacterium tuberculosis isolate 3. Format: functional. Summed up:
as §1

The subject of experiment [31] is Staphylococcus aureus. The experiment in a line: Antimicrobial activity against methicillin-resistant Staphylococcus aureus MF490. Format: functional.
For experiment [32], the system named is Klebsiella pneumoniae. Kind of experiment: Antibacterial activity against […] Klebsiella pneumoniae ATCC BAA-1705. Format: functional.
Experiment [33] deals with Mycobacterium tuberculosis. The experiment in a line: Antimycobacterial activity against drug-sensitive Mycobacterium tuberculosis isolate 2. The class given is functional. Summed up:
as §1

The subject of experiment [34] is Mycobacterium tuberculosis. Kind of experiment: Antimycobacterial activity against drug-sensitive Mycobacterium tuberculosis isolate 11. The class given is functional. Summed up: as §1
For experiment [35], the system named is Mycobacterium tuberculosis. Kind of experiment: Antimycobacterial activity against drug-sensitive Mycobacterium tuberculosis isolate 10. The class given is functional. Summed up: as §1
In experiment [36] the test system is Mycobacterium tuberculosis. The experiment in a line: Antimycobacterial activity against drug-sensitive Mycobacterium tuberculosis isolate 18. The class given is functional. Put shortly:
as §1

The structures appear in SMILES notation. ≈ marks a conversion by molar mass, not a printed value. Some results are limits rather than exact numbers.

Consider `CCN(CC)C(=S)[S-].[Na+]` [DITIOCARB SODIUM], for which the MIC in experiment [1] is 3.13 µg/mL; in experiment [2] it was over 100 µg/mL; in experiment [3], 3.13 µg/mL.
Take `CN(C)C(=S)S[C@@H]1O[C@H](CO)[C@@H](O)[C@H](O)[C@H]1NC(=O)C1CC1`: in experiment [3], the MIC turned out to be 50 µg/mL (≈ 143 µM).
`CN(C)C(=S)[S-].[Na+]` [SODIUM DIMETHYLCARBAMODITHIOATE]: the MIC in experiment [4] was over 100 µg/mL; in experiment [5], over 100 µg/mL; in experiment [1], 1.56 µg/mL; in [6], over 100 µg/mL; in experiment [2] it was over 100 µg/mL; in [3], 1.56 µg/mL. Further, the MIC in [7] and in [8] was over 100 µg/mL in each case.
On to `CO[C@H]1/C=C/O[C@@]2(C)Oc3c(C)c(O)c4c(O)c(c(/C=N/N5CCN(C)CC5)c(O)c4c3C2=O)NC(=O)/C(C)=C\C=C\[C@H](C)[C@H](O)[C@@H](C)[C@@H](O)[C@@H](C)[C@H](OC(C)=O)[C@@H]1C` [RIFAMPIN], for which the MIC was 0.002 µg/mL (≈ 0.00243 µM) in experiment [4]; 0.25 µg/mL (≈ 0.304 µM) in [5]; 0.004 µg/mL (≈ 0.00486 µM) in experiment [1]; 50 µg/mL (≈ 60.8 µM) in [6]; 0.004 µg/mL (≈ 0.00486 µM) in [3]; 0.004 µg/mL (≈ 0.00486 µM) in experiment [7]. This molecule also displayed an MIC in experiment [8] of under 0.05 µg/mL.
Consider `N.S=C(S)N1CCCC1` [PYRROLIDINE DITHIOCARBAMIC ACID, AMMONIUM SALT], for which the MIC in experiment [9] turned out to be 0.2 µg/mL; in experiment [10] it was 0.4 µg/mL; in experiment [11], 0.2 µg/mL; in experiment [12], 0.4 µg/mL; in [13], 32 µg/mL; in experiment [4], 12.5 µg/mL. The MIC is 8 µg/mL in experiment [14]; 3.13 µg/mL in experiment [5]; 0.4 µg/mL in [1]; 0.2 µg/mL in experiment [15]; 12.5 µg/mL in experiment [6]; 0.4 µg/mL in experiment [16]. For the same molecule, the MIC was 0.2 µg/mL in experiment [17]; 0.2 µg/mL in experiment [18]; 0.2 µg/mL in [19]; 0.2 µg/mL in [20]; over 100 µg/mL in experiment [2]; 0.2 µg/mL in experiment [21]. For the same molecule, the MIC in [22] is 8 µg/mL; in experiment [23], 0.2 µg/mL; in experiment [24], over 32 µg/mL; in [25], 0.4 µg/mL; in experiment [26], 0.2 µg/mL; in [27], 0.4 µg/mL. The MIC is 32 µg/mL in experiment [28]; over 32 µg/mL in experiment [29]; 0.2 µg/mL in experiment [30]; 8 µg/mL in experiment [31]; 0.2 µg/mL in [3]; 12.5 µg/mL in [7]. Besides, the MIC is over 32 µg/mL in [32]; 0.2 µg/mL in [33]; 0.2 µg/mL in [34]; 0.2 µg/mL in experiment [35]; 3.13 µg/mL in [8]; 0.2 µg/mL in experiment [36].
As to `NNC(=O)c1ccncc1` [ISONIAZID], the MIC in experiment [4] was over 100 µg/mL; in [5] it was 1.56 µg/mL (≈ 11.4 µM); in [1], 0.04 µg/mL (≈ 0.292 µM); in experiment [6], over 100 µg/mL; in experiment [3], 0.04 µg/mL (≈ 0.292 µM); in [7], over 100 µg/mL. In experiment [8], this molecule returned an MIC of 3.13 µg/mL (≈ 22.8 µM).
`CC1(C)S[C@@H]2[C@H](NC(=O)[C@H](N)c3ccccc3)C(=O)N2[C@H]1C(=O)O` [AMPICILLIN]: the MIC in experiment [4] was 50 µg/mL (≈ 143 µM); in experiment [1] it was 12.5 µg/mL (≈ 35.8 µM); in experiment [6], over 100 µg/mL; in [3] it was 12.5 µg/mL (≈ 35.8 µM); in experiment [7], over 100 µg/mL.
Regarding `S=C([S-])N(c1c[nH]cn1)c1c[nH]cn1.[Na+]`, the MIC in experiment [1] is 12.5 µg/mL; in experiment [2], over 100 µg/mL; in [3], 6.25 µg/mL.
On to `CC(=O)N[C@@H]1[C@@H](O)[C@H](O)[C@@H](CO)O[C@H]1SC(=S)N(C)C`, for which the MIC in experiment [4] was over 100 µg/mL; in experiment [5] it was over 100 µg/mL; in [1] it was 31.3 µg/mL (≈ 96.5 µM); in experiment [6], over 100 µg/mL; in experiment [3], 25 µg/mL (≈ 77.1 µM); in experiment [7], over 100 µg/mL. The molecule further registered an MIC in [8] of over 100 µg/mL.
For the molecule `CC[C@@H](CO)NCCN[C@@H](CC)CO` [ETHAMBUTOL], the MIC is over 100 µg/mL in experiment [4]; 1.6 µg/mL (≈ 7.83 µM) in experiment [5]; 1.5 µg/mL (≈ 7.34 µM) in experiment [1]; over 100 µg/mL in experiment [6]; 2.5 µg/mL (≈ 12.2 µM) in experiment [3]; over 100 µg/mL in [7]. This molecule yielded an MIC in experiment [8] of 1.6 µg/mL (≈ 7.83 µM).
In the case of `NC[C@H]1O[C@H](O[C@H]2[C@H](O)[C@@H](O[C@H]3O[C@H](CO)[C@@H](O)[C@H](N)[C@H]3O)[C@H](N)C[C@@H]2N)[C@H](O)[C@@H](O)[C@@H]1O` [KANAMYCIN], the MIC is 12.5 µg/mL (≈ 25.8 µM) in experiment [4]; 3.13 µg/mL (≈ 6.46 µM) in experiment [5]; 0.3 µg/mL (≈ 0.619 µM) in experiment [1]; 12.5 µg/mL (≈ 25.8 µM) in experiment [6]; 1.56 µg/mL (≈ 3.22 µM) in [3]; over 100 µg/mL in experiment [7]. This molecule also had an MIC in experiment [8] of 3.13 µg/mL (≈ 6.46 µM).

Values taken from ChEMBL document CHEMBL1667806, “Synthesis and evaluation of anti-tubercular activity of new dithiocarbamate sugar derivatives” (2011).
